How the values were obtained:
[1] = tested on: MS2 coat protein; experiment: apparent Kd, MS2 coat protein; higher = weaker binding; RNA-MaP array
Outline: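 In Tris-HCl pH 7.5 buffer with KCl, MgCl2, BSA, DTT, tRNA and Tween20, with or without input ligand, fluorescently labeled MS2 coat protein at 1.5 nM to 3 μM was incubated at room temperature with designed RNAs. The RNAs had been transcribed on an Illumina sequencing chip from sequenced DNA templates, and incubation ran 0.8–1.5 h at the lowest to 10–20 min at the highest concentrations. Apparent Kd is the median of binding-curve fits for individual clusters. Designs measured on fewer than 10 clusters were excluded.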

[2] = tested on: MS2 coat protein; experiment: apparent Kd, MS2 coat protein; higher = weaker binding; RNA-MaP array; FMN 200 µM where present
Outline: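 Designs on Illumina sequencing-chip clusters, transcribed by stalled E. coli RNA polymerase, were exposed to SNAP-549-labelled MS2 coat protein in doubling steps from 0.7 or 1.5 nM up to 3 µM, without and then with constant ligand. The buffer held 100 mM Tris-HCl pH 7.5, 80 mM KCl, 4 mM MgCl2, BSA, DTT, yeast tRNA and Tween-20. Apparent Kd values are medians of filtered per-cluster binding-curve fits to green signal normalised to red-channel RNA signal and control-cluster median Fmax.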

[3] = designed as: ON switch for flavin mononucleotide, no ligand
[4] = ligand present: flavin mononucleotide, designed as: ON switch for flavin mononucleotide
[5] = designed as: ON switch for theophylline, no ligand
[6] = ligand present: theophylline, designed as: ON switch for theophylline
[7] = designed as: OFF switch for flavin mononucleotide, no ligand
[8] = ligand present: flavin mononucleotide, designed as: OFF switch for flavin mononucleotide

ACUCUAGAAUAGAAGGCCUGAGGAAGUAGUAAAGGAGGAUAUAUCAUACGAAAUUCACAUGAGGAUCACCCAUGUUGCGCAGAC
apparent Kd [1, 3]: 21.2 nM | apparent Kd [1, 4]: 12.4 nM

CGUAGGAUCGUGGAUACCAGUACCGCCCACGACAUGAGGAUCACCCAUGUAGGUAAUCUUUACCCUUGGCAGCCAUUUUUUUCUG
apparent Kd [1, 5]: 45.6 nM | apparent Kd [1, 6]: 52.9 nM

UUACAGAAAGGAUAUACAUGAGGAUCACCCAUGUAGUAUGAGUUGGUGAGAGUUCGUGGUAGAAGGUUCCGCAA
apparent Kd [1, 7]: 53 nM | apparent Kd [1, 8]: 55.2 nM

UCAAUUGAGGUCAAGGAUAUCUAGAAACAGACAUGAGGAUCACCCAUGUGCACAGCAUAAACGAGAGAGAAGGUGAGGCAUAUUGA
apparent Kd [1, 3]: 42.7 nM | apparent Kd [1, 4]: 26.5 nM

AGGUUACGUGUGAGGAUAUUAAGAUAUUAAAUUUAUAAGAAGGCACAUGAGGAUCACCCAUGUAUGACUUCCCA
apparent Kd [1, 7]: 5.66 nM | apparent Kd [1, 8]: 6.77 nM

GCUGUAAAGGAGAAGGUGAAUCGUAAGCUUGGUCAAGGAUAUCCGACUGGACAUGGCUGCAGACAUGAGGAUCACCCAUGUGCG
apparent Kd [1, 7]: 237 nM | apparent Kd [1, 8]: 113 nM

CAAACCAACUAGUAAAACAACAUGAGGAUCACCCAUGUAAGAGAGGAUAUUGAAAUCGAAAGCAACAAGAAGGCUCACCAUGUA
apparent Kd [1, 3]: 19.5 nM | apparent Kd [1, 4]: 15.8 nM

CUAAAGGAUGAAGGAUAUUUGAGUGACACGCAGAAAGAAGGUCAAGCUUACAUGAGGAUCACCCAUGUGCGUGAGUGCAGGUGC
apparent Kd [1, 7]: 14.4 nM | apparent Kd [1, 8]: 13.3 nM

GGGCGACUGCAAGGAUAUCUCGAAGUGAGUGGCAGAGAAGGUGCACGUACAUGAGGAUCACCCAUGUGAACUUAUUGGUCAAGG
apparent Kd [1, 7]: 25.2 nM | apparent Kd [1, 8]: 21.9 nM

CUCAGUGUGUAGAAGGUUUGCAUAGAAACAUCAAAAGGAUAUACAUGGUGAAGCCUUGAAACAUGAGGAUCACCCAUGUCUACG
apparent Kd [1, 3]: 632 nM | apparent Kd [1, 4]: 392 nM

UUUUUUUAACAGAAGGACAGACAUAUGAGGGACAUGAGGAUCACCCAUGUGUGCUCGCGUAGGCUGUAGGAUAUGUAGUGCUGG
apparent Kd [1, 7]: 11.2 nM | apparent Kd [1, 8]: 8.19 nM

CAAGCACCAACCGAUACCAGCUUAGUAGUAUGCUCAUUAAACAUGAGGAUCACCCAUGUGAGCCCUUGGCAGCGGAUUUCCCUGC
apparent Kd ([1]; designed as: OFF switch for theophylline, no ligand): 13.3 nM | apparent Kd ([1]; ligand present: theophylline, designed as: OFF switch for theophylline): 20.7 nM

CUGAGCAAAGGAUAUACUAAUUGUGAGUGACCCAGUUAACGACAUGAGGAUCACCCAUGUAGAAGGUUGGAACA
apparent Kd [1, 7]: 26.4 nM | apparent Kd [1, 8]: 24.6 nM

GCUCACAUGAGGAUCACCCAUGUCACGAGGUGAUGAUGAACAAGAAGGAAACUCAUAUGAUCAGUUUAGGAUAUUGCCCAGCGA
apparent Kd [1, 7]: 791 nM | apparent Kd [1, 8]: 460 nM

AAAUUAAUCAGAGGAUAUAGACAUGAGGAUCACCCAUGUACCAAAAUCGCGAAGAAGGAUCCGUGCUAGAAGGCAGAAUACAUA
apparent Kd [1, 7]: 10.3 nM | apparent Kd [1, 8]: 8.65 nM

UAACCACCGCAGGAUAUGCUAUGUUCAGUGUCUGCAGAAGGGCGUACAUGAGGAUCACCCAUGUAGUGACCUCA
apparent Kd [1, 7]: 95.2 nM | apparent Kd [1, 8]: 110 nM

CGCGUCCCGGACGAUACCAGAUAUGAGCGACACAUGAGGAUCACCCAUGUCAAUCAUGAGAUCCCUUGGCAGCGUUUGCACAACU
apparent Kd [1, 5]: 162 nM | apparent Kd [1, 6]: 209 nM

CCGACUCGCGUAGAGGAUAUGUAAUAAAAUACAUGAGGAUCACCCAUGUGAGACCGGGUGUCUCCACAGAAGGCUAUCGUGUCGUA
apparent Kd [1, 3]: 133 nM

AUUUCAUGUGUAGGAUAUCGCAUUCAGAACUAGCCAUCCACAUGAGGAUCACCCAUGUGUGCGGGCGAGAAGGACACGAGGGCA
apparent Kd [1, 3]: 9.72 nM | apparent Kd [1, 4]: 7.55 nM

CCGAGGCAAAUAAAACAUGAGGAUCACCCAUGUGAGUCUCAUGAGGAUAUGCAGGUCAAAGACUUGCAGAAGGCAUGGCUUCGG
apparent Kd [2, 3]: 1190 nM | apparent Kd [2, 4]: 146 nM

AUCAUGUAAGGAUAUCUGACAUGUGACGAAAGUCACUGUUCAGAGAAGGUACAUGAGGAUCACCCAUGUAGAAC
apparent Kd [2, 7]: 72.2 nM | apparent Kd [2, 8]: 133 nM

GGCUAACGGGCUAACAUGAGGAUCACCCAUGUGGACUCAUGGUAGGAUAUGCUGUACAAAGUACAGCAGAAGGGCCGGUGAGCC
apparent Kd [2, 3]: 128 nM | apparent Kd [2, 4]: 978 nM

AUGCCGUGCAGAGCGCGACGGCGUACAUGAGGAUCACCCAUGUAGGAUAUACUACACAAAGUGUAGUAGAAGGACGUGCGACUG
apparent Kd [2, 7]: 30.6 nM | apparent Kd [2, 8]: 33.4 nM

CAAUUGGCACAGAAGGGUGACAUGAGGAUCACCCAUGUAGCGUGGCACUCAGGAGAAGCCACGCCACAGGAUAUGUGCCGGCAC
apparent Kd [2, 3]: 73.6 nM | apparent Kd [2, 4]: 37.1 nM

UGGUGAAUUGAGAAGGGAACAGAUGUAGCUCCACAUGAGGAUCACCCAUGUUCAGGAUAUCAGUGCCCGACCUUGAGCGGUCGC
apparent Kd [2, 7]: 7.92 nM | apparent Kd [2, 8]: 11.8 nM

CUCCUACAUGAGGAUCACCCAUGUCAGGAUAUCUCAGUGGCACCUAAAGGCGCCACCCAGAGAAGGGACGUGCA
apparent Kd [2, 7]: 11.6 nM | apparent Kd [2, 8]: 14.8 nM

Source: the EternaBench riboswitch data
